From PubChem
This is a sample that favours compounds with a hit; in the whole collection about 2.4% have one here.
MT stabilizer: microtubule stabilizers in HeLa cells | HeLa tubulin immunostaining HCS, 24 h; share of cells brighter than vehicle mean+2SD | % tubulin-high responders, % at 10 µM | 0.83% of 200,000 active | AID 2205;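 active = plate Z-score above 3 for both tubulin-high and condensed-nucleus cell shares, with cell loss under 80%, at 10 µM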;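 also: anti alpha tubulin signal scored within the nucleus-defined area of each cell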
b-catenin transl: modulators of beta-catenin nuclear translocation | HeLa beta-catenin nuclear translocation, immunofluorescence imaging | nuclear translocation activity, % at 5 µM | 0.3% of 190,000 active | AID 1665;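 active = nuclear translocation activity above 50% at 5 µM, with a well cell count of 50 or more; inconclusive = wells under 50 cells across six images, flagged as toxic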;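 also: per-cell ratio of nuclear to cytoplasmic median beta-catenin stain intensity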
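Test system: human HeLa cells, endogenous beta-catenin. Times: 24 h compound exposure, 37°C. Measured by: beta-catenin immunofluorescence imaging with DAPI.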
Insulin prom inh: TRM-6 insulin promoter activity inhibition; TRM-6 cells, insulin promoter-eGFP reporter, imaging; reporter expression induced with tamoxifen; 0.9% of 130,000 active; AID 1273; inhibition, % at 2 µM;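 active = inhibition above the mean plus 3 SD, with well images judged a real hit on visual review, cut at about 60% in these data, passing the limit was not always enough; inconclusive = inhibition over the cutoff but images rejected on review; inactive = inhibition not above the cutoff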
ROMK mod: human ROMK K+ channel modulation, primary screen; Tet-inducible ROMK, thallium flux fluorescence; actives lie on both sides; P48048; B-score at 10 µM; 2% of 130,000 active;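 active = signal ratio slope over the read window, or its plate-corrected B-score, at least 3 SD from the plate mean, either direction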;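 also: B-score of the F/F0 ratio slope over 7 to 12 s after thallium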
Target sequence (P48048 whole entry, looked up): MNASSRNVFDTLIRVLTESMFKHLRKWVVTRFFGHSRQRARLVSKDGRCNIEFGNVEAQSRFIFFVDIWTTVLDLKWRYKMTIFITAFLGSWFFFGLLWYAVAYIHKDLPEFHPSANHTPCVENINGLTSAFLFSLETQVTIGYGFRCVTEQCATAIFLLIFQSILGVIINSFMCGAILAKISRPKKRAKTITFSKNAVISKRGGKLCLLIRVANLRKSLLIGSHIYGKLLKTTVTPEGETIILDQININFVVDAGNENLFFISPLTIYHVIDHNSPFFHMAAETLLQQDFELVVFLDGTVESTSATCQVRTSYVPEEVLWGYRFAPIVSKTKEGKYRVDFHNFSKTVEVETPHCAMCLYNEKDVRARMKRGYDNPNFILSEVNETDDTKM
HSV replic up: HSV replication enhancement; HSV replication augmentation in cells, fold increase; maximum fold increase; 0.005% of 220,000 active; in the data active = maximum fold increase above about 1.5; inconclusive = no clear call, values can overlap the other calls; tested in PC3 cells
ROMK retest: human ROMK channel modulation, retest confirmation. shares compounds with ROMK mod. ROMK thallium flux, fluorescence ratio; active compounds read low. normalized thallium flux (F/F0 slope) at 10 µM. 54% of 3,000 active. AID 1917;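 active = Flux at 10 µM at least 3 SD below or above vehicle control mean in one or both replicates; inconclusive = no clear call, values can overlap the other calls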
Of the large screens only hits and unclear results are named; the others gave an inactive call (follow-up assays come after a bar, where shown).

Cc1ccccc1N1C(=O)NC(=O)/C(=C\c2cc(Br)c(N3CCOCC3)o2)C1=O	none (no result: Insulin prom inh, ROMK mod) | ROMK retest 0.025
OC(CNC1CCCCCCC1)c1ccccc1 (stereo not drawn)	none (no result: Insulin prom inh)
CCc1ccc(CNCCc2ccc(F)cc2)cc1	none
COC(=O)C1=Nc2ccccc2/C1=C\c1c(O)n(-c2cc(OC)ccc2OC)c(=O)[nH]c1=O	none (no result: b-catenin transl)
CC(C)Sc1nnc([C@@H](N)Cc2ccccc2)o1	none (no result: ROMK mod) | ROMK retest inactive
CN(C)C(=O)Nc1cccc(OC(=O)N(C)C)c1	none (no result: ROMK mod) | ROMK retest inactive
CCn1c(O)c(/C=N/NC(=O)c2ccccc2)c(=O)n(CC)c1=S	none (no result: MT stabilizer, Insulin prom inh, ROMK mod) | ROMK retest 0.056
CSc1nnc([C@@H](N)Cc2ccccc2)o1	Insulin prom inh inconclusive (no result: ROMK mod)
Cc1oc(-c2ccccc2Cl)nc1CN1C(=O)CN=C(c2ccccc2)c2ccccc21	ROMK mod -2.8 (no result: HSV replic up) | ROMK retest 0.058
O=[N+]([O-])c1cc(-c2ccc([As](=O)(O)O)cc2)ccc1[As](=O)(O)O	none (no result: MT stabilizer, Insulin prom inh, ROMK mod)
Cc1ccc(CN2C(=O)NC(=O)C3(Cc4c(nc5ccccn5c4=O)N4CCCCCC43)C2=O)cc1 (stereo not drawn)	ROMK mod -2.9 (no result: b-catenin transl, Insulin prom inh) | ROMK retest 0.064
CCc1c(C)nc(N)nc1N1N=C1SC(C(C)=O)C(C)=O	none (no result: Insulin prom inh)
O=[N+]([O-])c1ccc(N2CCCNCC2)c2ncccc12	none (no result: MT stabilizer, Insulin prom inh, ROMK mod) | ROMK retest 0.039
CN(C)C(=O)Oc1cccc(NC(=O)c2ccccc2C(F)(F)F)c1	none (no result: MT stabilizer, Insulin prom inh, ROMK mod)
COc1cc2c(cc1OC)-c1c(OC)c(OC)c(OC)c3ccnc(c13)C2=O	ROMK mod -4.8 (no result: b-catenin transl) | ROMK retest 0.048
CCNC(=O)C1OC(n2cnc3c(N)ncnc32)C(O)C1O (stereo not drawn)	ROMK mod 4.3 (no result: b-catenin transl) | ROMK retest inconclusive
Cc1ccccc1-n1c(O)c(/C=C2/C(c3ccccc3)=Nc3ccccc32)c(=O)[nH]c1=O	ROMK mod -6 (no result: Insulin prom inh) | ROMK retest 0.061
CCC(C)c1ccc(N2C(=O)NC(=O)/C(=C/c3cccn3CCOc3ccc(C)cc3)C2=O)cc1 (stereo not drawn)	none (no result: Insulin prom inh, ROMK mod) | ROMK retest 0.047
Cc1cccc(-n2c(O)c(/C=C/C=Nc3ccccc3)c(=O)[nH]c2=O)c1	HSV replic up inconclusive
CN(CCCCC(=O)/C=N/O)Cc1ccccc1 (tested in a mixture with another compound)	ROMK mod 3.3 (no result: b-catenin transl) | ROMK retest inactive
COc1cc(N2CCOCC2)ccc1/C=C1\C(=O)NC(=O)N(C2CCCCC2)C1=O	ROMK mod -2.5 | ROMK retest inactive
CCOC(=O)c1cncn1[C@H](C)c1ccccc1	none (no result: MT stabilizer, Insulin prom inh, ROMK mod)
O=C1CCCN1c1ccc(S(=O)(=O)O)cc1 (tested in a mixture with another compound)	none (no result: ROMK mod)
Cn1c(O)c(/C=C/C=Nc2ccccc2)c(=O)n(C)c1=S	none (no result: b-catenin transl, Insulin prom inh, ROMK mod) | ROMK retest 0.046
Cc1noc(C)c1C(=O)N1CCC2(CC1)OCCO2	ROMK mod 3.1 | ROMK retest inactive
O=c1oc2ccccc2c(O)c1[C@H]1c2ccc(O)cc2Oc2c1c(=O)oc1ccccc21	none (no result: MT stabilizer, Insulin prom inh)
CCN(CC)c1ccc(CNCCc2ccc(F)cc2)cc1	ROMK mod -2.8 (no result: Insulin prom inh) | ROMK retest 0.054
C/C(=N\N1CCCCCC1)c1c(O)n(C)c(=O)n(C)c1=O	none (no result: MT stabilizer, Insulin prom inh, ROMK mod)
Cc1c(N=Nc2c(O)n(C)c(=O)n(C)c2=O)c(=O)n(-c2ccccc2)n1C	none (no result: ROMK mod)
Cc1[nH]c2ccccc2c1C(=O)C(=O)N1CC2CC(C1)c1cccc(=O)n1C2 (stereo not drawn)	none
Cc1cccc(-n2c(O)c(/C=C3/C(c4ccccc4)=Nc4ccccc43)c(=O)[nH]c2=O)c1	b-catenin transl 52 (no result: MT stabilizer, Insulin prom inh, ROMK mod) | ROMK retest 0.044
CC(=NCCC(c1ccccc1)c1ccccc1)c1c(O)n(C)c(=O)n(C)c1=O	none (no result: Insulin prom inh, ROMK mod)
